Data from ChEMBL document CHEMBL1157963, “Characterization of pentasaccharide glycosides from the roots of Ipomoea arborescens” (2006).
Converted amounts (≈) assume the structure as drawn.

Tests used:
Format in all cases: functional
Conditions in all cases: read-out: ED50 (the source's name)
[1] = tested on: HCT-15; experiment: Cytotoxicity against human HCT15 cells
In short: (§1)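 Cultured human carcinoma lines were used: colon HCT-15, cervical UISO-SQC-1 and ovarian OVCAR-5. Cells were exposed to a series of concentrations of the purified glycosides, and the cell inhibitory concentration was determined. Maintenance and assay details follow an earlier procedure that is not given here.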

[2] = Cytotoxicity against human UISO-SQC1 cells; in short: as §1
[3] = tested on: OVCAR-5; experiment: Cytotoxicity against human OVCAR5 cells; in short: as §1

Compound | EC50 [1] [µg/mL] | EC50 [2] [µg/mL] | EC50 [3] [µg/mL]
CCCCCCCCCCCC(=O)O[C@H]1[C@H](O[C@@H]2[C@@H](O)[C@H]3OC(=O)CCCCCCCCCC(CCCCC)O[C@@H]4O[C@H](CO)[C@@H](O)[C@H](O)[C@H]4O[C@H]3O[C@H]2C)O[C@@H](C)[C@H](O[C@@H]2O[C@@H](C)[C@H](OC(C)=O)[C@@H](OC(=O)C(C)C(C)O)[C@H]2O[C@H]2O[C@H](CO)[C@@H](O)[C@H](O)[C@H]2O)[C@H]1O (some centres undefined) [ARBORESIN 2] | > 5 | > 5 | 4.2 (≈ 3.13 µM)
CCCCCCCCCCCC(=O)O[C@H]1[C@H](O[C@@H]2[C@@H](O)[C@H]3OC(=O)CCCCCCCCCC(CCCCC)O[C@@H]4O[C@H](CO)[C@@H](O)[C@H](O)[C@H]4O[C@H]3O[C@H]2C)O[C@@H](C)[C@H](O[C@@H]2O[C@@H](C)[C@H](OC(=O)CCC)[C@@H](OC(=O)C(C)C(C)O)[C@H]2O[C@H]2O[C@H](CO)[C@@H](O)[C@H](O)[C@H]2O)[C@H]1O (some centres undefined) [ARBORESIN 4] | > 5 | > 5 | > 5
C/C=C(\C)C(=O)O[C@@H]1[C@@H](OC(=O)C(C)C(C)O)[C@@H](O[C@H]2O[C@H](CO)[C@@H](O)[C@H](O)[C@H]2O)[C@H](O[C@@H]2[C@@H](O)[C@@H](OC(=O)CCCCCCCCCCC)[C@H](O[C@@H]3[C@@H](O)[C@H]4OC(=O)CCCCCCCCCC(CCCCC)O[C@@H]5O[C@H](C)[C@@H](O)[C@H](O)[C@H]5O[C@H]4O[C@H]3C)O[C@H]2C)O[C@H]1C (some centres undefined) [MURUCIN 8] | > 5 | > 5 | > 5
CCCCCCCCCCCC(=O)O[C@H]1[C@H](O[C@@H]2[C@@H](O)[C@H]3OC(=O)CCCCCCCCCC(CCCCC)O[C@@H]4O[C@H](C)[C@@H](O)[C@H](O)[C@H]4O[C@H]3O[C@H]2C)O[C@@H](C)[C@H](O[C@@H]2O[C@@H](C)[C@H](O)[C@@H](O)[C@H]2O[C@H]2O[C@H](CO)[C@@H](O)[C@H](O)[C@H]2O)[C@H]1O (some centres undefined) [MURUCIN 9] | > 5 | > 5 | 4 (≈ 3.38 µM)
CCCCCCCCCCCC(=O)O[C@H]1[C@H](O[C@@H]2[C@@H](O)[C@H]3OC(=O)CCCCCCCCCC(CCCCC)O[C@@H]4O[C@H](CO)[C@@H](O)[C@H](O)[C@H]4O[C@H]3O[C@H]2C)O[C@@H](C)[C@H](O[C@@H]2O[C@@H](C)[C@H](O)[C@@H](OC(=O)C(C)C(C)O)[C@H]2O[C@H]2O[C@H](CO)[C@@H](O)[C@H](O)[C@H]2O)[C@H]1O (some centres undefined) [ARBORESIN 1] | > 5 | > 5 | 5 (≈ 3.85 µM)
CCCCCCCCCCCC(=O)O[C@H]1[C@H](O[C@@H]2[C@@H](O)[C@H]3OC(=O)CCCCCCCCCC(CCCCC)O[C@@H]4O[C@H](CO)[C@@H](O)[C@H](O)[C@H]4O[C@H]3O[C@H]2C)O[C@@H](C)[C@H](O[C@@H]2O[C@@H](C)[C@H](OC(=O)C(C)CC)[C@@H](OC(=O)C(C)C(C)O)[C@H]2O[C@H]2O[C@H](CO)[C@@H](O)[C@H](O)[C@H]2O)[C@H]1O (some centres undefined) [ARBORESIN 5] | > 5 | > 5 | > 5
C/C=C/C(=O)O[C@@H]1[C@@H](OC(=O)C(C)C(C)O)[C@@H](O[C@H]2O[C@H](CO)[C@@H](O)[C@H](O)[C@H]2O)[C@H](O[C@@H]2[C@@H](O)[C@@H](OC(=O)CCCCCCCCCCC)[C@H](O[C@@H]3[C@@H](O)[C@H]4OC(=O)CCCCCCCCCC(CCCCC)O[C@@H]5O[C@H](C)[C@@H](O)[C@H](O)[C@H]5O[C@H]4O[C@H]3C)O[C@H]2C)O[C@H]1C (some centres undefined) [MURUCIN 7] | > 5 | > 5 | 4.5 (≈ 3.33 µM)
CCCCCCCCCCCC(=O)O[C@H]1[C@H](O[C@@H]2[C@@H](O)[C@H]3OC(=O)CCCCCCCCCC(CCCCC)O[C@@H]4O[C@H](CO)[C@@H](O)[C@H](O)[C@H]4O[C@H]3O[C@H]2C)O[C@@H](C)[C@H](O[C@@H]2O[C@@H](C)[C@H](OC(=O)CC)[C@@H](OC(=O)C(C)C(C)O)[C@H]2O[C@H]2O[C@H](CO)[C@@H](O)[C@H](O)[C@H]2O)[C@H]1O (some centres undefined) [ARBORESIN 3] | > 5 | > 5 | > 5
